Data published in ChEMBL document CHEMBL3763088, “Design, synthesis, and biological evaluation of water-soluble amino acid prodrug conjugates derived from combretastatin, dihydronaphthalene, and benzosuberene-based parent vascular disrupting agents” (Bioorg Med Chem, 2016).
“And” between values parts separate entries of the source, which are not always exact repeats. Identical values can stand only once.

Columns and labels:
[1] = Cytotoxicity against human DU145 cells assessed as growth inhibition after 48 hrs by SRB assay; format: functional, DU-145
Procedure, shortened: (§1)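 Cells kept at 37 °C, 5% CO2, up to passage 15. Plated at 7500 cells/well in DMEM with 5% FBS and 1% gentamycin, grown 24 h, then given 10-fold serial dilutions for 48 h. Fixed with 10% TCA (final), SRB-stained, read at 540 nm, normalized at 630 nm. GI50 is the concentration halving net protein staining versus controls, taken from optical density data.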

[2] = Cytotoxicity against human SKOV3 cells assessed as growth inhibition after 48 hrs by SRB assay; format: functional, SK-OV-3; procedure, shortened: as §1
[3] = test system: NCI-H460; experiment: Cytotoxicity against human NCI-H460 cells assessed as growth inhibition after 48 hrs by SRB assay; format: functional; procedure, shortened: as §1
[4] = target: T1, Tubulin (Bos taurus) (UniProt Q6B856+Q862L2+Q862F3); experiment: Displacement of [3H]colchicine from bovine brain tubulin at 5 uM after 10 mins by scintillation counting analysis
Procedure, shortened: (§2)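 1.0 μM tubulin with 5.0 μM [3H]colchicine and inhibitor at 1.0 or 5.0 μM. Buffer: 5% DMSO, 1.0 M monosodium glutamate pH 6.6, 0.5 mg/mL BSA, 0.1 M glucose-1-phosphate, 1.0 mM MgCl2, 1.0 mM GTP. Incubated 10 min at 37 °C, stopped with ice-cold water, collected on DEAE-cellulose filters and scintillation counted. Corrected for filter binding without tubulin; % inhibition against no-inhibitor controls.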

[5] = target: T1, Tubulin (Bos taurus); experiment: Displacement of [3H]colchicine from bovine brain tubulin at 1 uM after 10 mins by scintillation counting analysis; procedure, shortened: as §2
[6] = target: T2, Leucine aminopeptidase (Sus scrofa, UniProt Q29571); experiment: Prodrug conversion assessed as porcine leucine aminopeptidase-mediated compound cleavage by HPLC analysis; format: ADME; settings: pig
T2 sequence (Q29571 whole entry): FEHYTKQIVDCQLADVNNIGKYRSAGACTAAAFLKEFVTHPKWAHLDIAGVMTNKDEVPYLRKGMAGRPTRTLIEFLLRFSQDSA
Procedure, shortened: (§3)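 Porcine kidney microsomal LAP; units defined with 24 mM L-leucine p-nitroanilide in 50 mM sodium phosphate pH 7.2 at 37 °C. Enzyme preincubated in the same buffer at 37 °C, then substrate added. Aliquots were quenched with acetonitrile on ice, centrifuged and run on C18 HPLC (acetonitrile/water, 0.05% TFA, 1.0 mL/min, 22 °C, diode-array UV). Cleavage % from the parent/prodrug peak-area ratio; amounts from calibration curves.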

[7] = target: T2, Leucine aminopeptidase; experiment: Activity at porcine leucine aminopeptidase by HPLC analysis; format: ADME; settings: pig; procedure, shortened: as §3
[8] = target: Tubulin (Bos taurus, UniProt Q6B856+Q862L2+Q862F3); experiment: Inhibition of bovine brain tubulin polymerization preincubated for 15 mins by spectrophotometric analysis
Procedure, shortened: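 Purified bovine brain tubulin, 1.0 mg/mL (10 μM), in 0.8 M monosodium glutamate pH 6.6 with 4% DMSO and varied compound. Temperature jumped from 0 to 30 °C; turbidity at 350 nm followed for 20 min.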

SMILES	GI50 ([1]; Homo sapiens, DU-145, 48 h)	GI50 ([2]; Homo sapiens, SK-OV-3, 48 h)	GI50 ([3]; Homo sapiens, NCI-H460, 48 h)	GI50 [1]	GI50 [2]	Drug metabolism [6]	GI50 [3]	other results
COc1ccc(/C=C\c2cc(OC)c(OC)c(OC)c2)c(NC(=O)CN)c1	43.6 nM	32.3 nM	53.2 nM	–	–	–	–	–
COc1ccc(/C=C\c2cc(OC)c(OC)c(OC)c2)c(N)c1	–	–	–	–	–	–	–	inhibition [4]: 88% and 75%; inhibition [5]: 55%
COc1ccc(/C=C\c2cc(OC)c(OC)c(OC)c2)c(NC(=O)CN)c1.Cl	–	–	–	44.7 nM	48.5 nM	100%	29.2 nM	Activity [7]: 180 µM/min
COc1ccc(/C=C\c2cc(OC)c(OC)c(OC)c2)cc1O [COMBRETASTATIN A4]	6.02 nM	5.06 nM	5 nM	–	–	–	–	inhibition [5]: 84%
COc1ccc(/C=C\c2cc(OC)c(OC)c(OC)c2)cc1NC(=O)[C@@H](N)CO [OMBRABULIN]	–	–	–	16.4 nM	9.02 nM	95%	24.1 nM	IC50 [8]: 14000 nM
COc1ccc(/C=C\c2cc(OC)c(OC)c(OC)c2)cc1N	3.3 nM	4.45 nM	4.49 nM	–	–	–	–	–
COc1ccc2c(c1NC(=O)[C@@H](N)CO)CCC=C2c1cc(OC)c(OC)c(OC)c1	40600 nM	13700 nM	31100 nM	–	–	–	–	–
COc1ccc(/C=C\c2cc(OC)c(OC)c(OC)c2)c(NC(=O)[C@@H](N)CO)c1NC(=O)[C@@H](N)CO.Cl.Cl	–	–	–	> 86600 nM	> 86600 nM	metabolite_notdetected	> 86600 nM	–
COc1ccc(/C=C\c2cc(OC)c(OC)c(OC)c2)cc1NC(=O)[C@@H](N)CO.Cl	–	–	–	3.34 nM	3.96 nM	95%	3.87 nM	IC50 [8]: 13000 nM
COc1ccc2c(c1NC(=O)CN)CCCC=C2c1cc(OC)c(OC)c(OC)c1.Cl	–	–	–	773 nM	203 nM	100%	567 nM	Activity [7]: 0.12 µM/min
COc1ccc2c(c1NC(=O)CN)CCC=C2c1cc(OC)c(OC)c(OC)c1	50.1 nM	–	36.5 nM	–	13.8 nM	–	–	–
COc1ccc(/C=C/c2cc(OC)c(OC)c(OC)c2)c(NC(=O)[C@H](N)CO)c1.Cl	4550 nM	2290 nM	2240 nM	–	–	90%	–	–
COc1ccc(/C=C\c2cc(OC)c(OC)c(OC)c2)c(N)c1.Cl	–	–	–	28.5 nM	7.35 nM	–	26.3 nM	IC50 [8]: 2500 nM
COc1ccc2c(c1N)CCCC=C2c1cc(OC)c(OC)c(OC)c1	2.26 nM	0.137 nM	1.85 nM	–	–	–	–	IC50 [8]: 1300 nM; inhibition [4]: 82%
COc1ccc(/C=C\c2cc(OC)c(OC)c(OC)c2)c(NC(=O)[C@@H](N)CO)c1.Cl	–	–	–	48.4 nM	51.6 nM	62%	31.7 nM	Activity [7]: 1.2 µM/min
COc1ccc2c(c1NC(=O)CN)CCCC=C2c1cc(OC)c(OC)c(OC)c1	507 nM	195 nM	566 nM	–	–	–	–	–
COc1ccc(/C=C\c2cc(OC)c(OC)c(OC)c2)c(NC(=O)[C@@H](N)CO)c1	34.7 nM	39.5 nM	33.3 nM	–	–	–	–	–
COc1ccc2c(c1NC(=O)[C@@H](N)CO)CCCC=C2c1cc(OC)c(OC)c(OC)c1	> 81300 nM	44900 nM	45900 nM	–	–	–	–	–
COc1ccc(/C=C\c2cc(OC)c(OC)c(OC)c2)c(NC(=O)[C@@H](N)CO)c1NC(=O)[C@@H](N)CO	–	–	–	33600 nM	25900 nM	metabolite_notdetected	24400 nM	–
